Experimental findings from ChEMBL document CHEMBL4334444, “Studies of Jatrogossone A as a Reactive Oxygen Species Inducer in Cancer Cellular Models” (J Nat Prod, 2019) are described below.

In general, half-life refers to the time in which the quantity being followed falls by half. Low values mean fast loss, high ones slow loss. Usually IC50 stands for the midpoint of a concentration-inhibition curve.

Calls of active or inactive are those of the source. No cut-off for these calls is given here.

For data set [1], the system named is KOPN-8. Put plainly: Antiproliferative activity against human KOPN8 cells assessed as reduction in cell viability at 0.1 to 250 uM by CellTiter-Glo assay. The format is functional, cell-based. In outline:
(§1)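 CellTiter-Glo luminescent viability readout. Cells kept at 37 °C under 5% CO2. HMEC primary cells grown in basal medium with growth kit; leukemia lines and murine BCR-ABL (WT, Bax/Bak DKO) cultured per earlier description. Positive controls: staurosporine 25 μM, gambogic acid 10 μM, a toxic quinoline. At least two biological replicates in technical triplicate; luminescence normalized to untreated controls; EC50 computed.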
In general terms: ATP-based viability assays read luminescence as a measure of living cells.

A further data set concerns K562. Put plainly: Antiproliferative activity against human K562 cells assessed as reduction in cell viability at 0.1 to 250 uM by CellTiter-Glo assay. The class given is functional, cell-based. In outline:
as §1

A further data set relates to PBMC. Put plainly: Cytotoxicity against human PBMC cells assessed as reduction in cell viability at 0.1 to 250 uM by CellTiter-Glo assay. The format is cell-based. In outline: as §1
The test system of data set [2] is MCF7. Put plainly: Induction of cell death in human MCF7 cells at 10 uM after 24 hrs. The format is functional, cell-based.
Data set [3] concerns MCF7. Put plainly: Upregulation of Trx expression in human MCF7 at 10 uM after 3 to 6 hrs by Western blot analysis. The class given is functional, cell-based. In outline: (§2)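 Western blot of KOPN-8 or MCF-7 lysates, 30 μg protein per lane on 4–12% Bis-Tris SDS-PAGE and transferred to nitrocellulose. Blots were probed with an oxidative stress defense antibody cocktail (catalase, SOD1, Trx, smooth muscle actin) and tubulin, and detected with IR-dye secondaries on a LI-COR Odyssey.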
For orientation: In western blotting, separated proteins are transferred to a membrane and probed.

In data set [4] the test system is SUM149PT. Put plainly: Antiproliferative activity against human SUM149 cells assessed as reduction in cell viability at 0.1 to 250 uM after 48 hrs by propidium iodide staining based fluorescence assay. The class given is functional. In outline:
(§3)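 MDA-MB-231 and SUM149 seeded at 6 × 10^4 to 2 × 10^5 cells/well, cultured 24 h, then exposed for 48 h. Cells fixed in cold methanol, stained with 0.4% propidium iodide, fluorescence imaged. Viability expressed as percent surviving cells relative to vehicle wells.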

In data set [5] the test system is KOPN-8. Put plainly: Induction of cell death in human KOPN8 cells at 4 to 10 uM after 24 hrs. The class given is functional, cell-based.
Data set [6] concerns KOPN-8. Put plainly: Upregulation of Trx expression in human KOPN8 at 10 uM after 3 to 6 hrs by Western blot analysis. The class given is functional, cell-based. In outline: as §2
In the next data set the test system is SUP-B15. Put plainly: Antiproliferative activity against human SUP-B15 cells assessed as reduction in cell viability at 0.1 to 250 uM by CellTiter-Glo assay. The class given is functional, cell-based. In outline:
as §1

The test system of the next data set is UoC-B1. Put plainly: Antiproliferative activity against human UOCB1 cells assessed as reduction in cell viability at 1 to 10 uM by CellTiter-Glo assay. The format is functional, cell-based. In outline: as §1
The subject of a further data set is MDA-MB-231. Put plainly: Antiproliferative activity against human MDA-MB-231 cells assessed as reduction in cell viability at >10 uM after 48 hrs by propidium iodide staining based fluorescence assay. The class given is functional. In outline:
as §3

The test system of data set [7] is KOPN-8. Put plainly: Induction of mitochondrial membrane potential loss in human KOPN8 cells at 30 uM after 24 to 48 hrs by TMRM staining based flow cytometric analysis. The class given is functional, cell-based. In outline:
(§4)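 TMRM flow cytometry. KOPN-8 (4 × 10^4 or 5 × 10^5 per well) or MCF-7 (2 × 10^4 or 2 × 10^5 per well) were seeded 24 h, then treated 24–48 h. FCCP 10 μM was added 10 min before staining as positive control. Cells were stained with TMRM 100 nM for 0.5 h, then PBS-washed, resuspended in PBS with 1% FBS and analysed by flow cytometry; DAPI flagged compromised cells.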
A general note: In flow cytometry, cells or beads pass a laser one at a time.

Data set [8] has as its system MCF7. Put plainly: Induction of apoptosis in human MCF7 cells assessed as increase in cleaved PARP 1 level at 1 to 100 uM after 24 hrs by Western blot analysis. The class given is functional, cell-based. In outline: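 Western blot of KOPN-8 and MCF-7 lysates made in RIPA-type buffer (Tris pH 7.5, Triton X-100, deoxycholate, SDS) with protease and phosphatase inhibitors. 30 μg protein per lane was run on 4–12% Bis-Tris SDS-PAGE and transferred to nitrocellulose. Blots were probed for cleaved caspase-7 and PARP-1 and detected with IR-dye secondaries. Menadione served as positive control: 10 μM in KOPN-8, 30 μM in MCF-7. Blots are representative of three independent experiments.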

A short description of data set [9]: Half life in human plasma. The class given is ADME, cell-free.
Data set [10] deals with KOPN-8. Put plainly: Induction of apoptosis in human KOPN8 cells at 10 uM by Annexin V-FITC and propidium iodide staining based flow cytometry. The class given is functional, cell-based. The conditions noted are these: TDE = time-dependent effect. In outline: (§5)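 KOPN-8 cells were plated at 1.00 × 10^6 per plate and held 12 h at 37 °C, then treated 24 h; positive control 2 μM staurosporine, vehicle DMSO. Cells were stained with Annexin V-FITC and PI and analysed by flow cytometry (FACSCalibur). Profiles are representative of three independent biological replicates.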

The subject of data set [11] is SUM149PT. Put plainly: Antiproliferative activity against human SUM149 cells assessed as reduction in cell viability at >10 uM after 48 hrs by propidium iodide staining based fluorescence assay. The class given is functional. In outline: as §3
Data set [12] has as its system KOPN-8. Put plainly: Cell cycle arrest in human KOPN8 cells assessed as increase in accumulation at G2/M phase at 10 uM incubated for 24 hrs by propidium iodide staining based flow cytometric analysis relative to control. The class given is functional. In outline: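 KOPN-8 plated at 1.00 × 10^6 cells/plate, held 12 h at 37 °C, treated 24 h at 10 μM; DMSO vehicle and 2 μM staurosporine as controls. Cells fixed in cold methanol, RNase-treated, stained with PI (50 μg/mL); cell-cycle distribution by flow cytometry.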

Another data set concerns U2OS. Put plainly: Ratio of concentration required for induction of apoptosis in human U2OS cells to concentration required for induction of mito-phagy in human U2OS cells transfected with mKeima-Red-Mito-7. The class given is functional.
Data set [13] relates to KOPN-8. Put plainly: Induction of mitochondrial membrane potential loss in human KOPN8 cells at 10 uM after 24 to 48 hrs by TMRM staining based flow cytometric analysis. The class given is functional, cell-based. In outline: as §4
In data set [14] the test system is KOPN-8. Put plainly: Cytotoxicity against human KOPN8 cells assessed as cell viability at 0.95 to 125 uM after 72 hrs in presence of pan caspase inhibitor, Z-VAD-FMK by CellTiter-Glo assay. The format is functional, cell-based.
Data set [15] is described as follows: Stability in CH3CN assessed as micheal adduct formation by measuring intact compound incubated for 16 hrs in presence of glutathione by LC-MS analysis. The class given is physicochemical.
A further data set has as its system B-ALL. Put plainly: Cytotoxicity against BCR-ABL positive p185-positive mouse B-ALL cells expressing human BCL-W assessed as inhibition of cell viability after 24 hrs by AnnexinV-FITC/propidium iodide staining based flow cytometric analysis. The class given is functional.
For a further data set, the system named is HMEC. Put plainly: Cytotoxicity against human HMEC cells assessed as cell viability at >100 uM by CellTiter-Glo assay. The class given is cell-based. In outline: as §1
A further data set deals with BJ. Put plainly: Cytotoxicity against human BJ cells assessed as cell viability at >100 uM by CellTiter-Glo assay. The format is cell-based. In outline:
as §1

Data set [16] relates to KOPN-8. Put plainly: Induction of apoptosis in human KOPN8 cells assessed as early apoptotic cells at 10 uM after 24 hrs by Annexin V-FITC and propidium iodide staining based flow cytometry. The format is functional, cell-based. In outline: as §5
A short description of data set [17]: Stability in CH3CN assessed as micheal adduct formation by measuring intact compound incubated for 16 hrs in presence of glutathione by NMR analysis. The format is physicochemical.

Take `CC1=C2CC(C)(C)/C=C/C(=O)/C(C)=C\C3=C[C@H](C)C[C@]3(O2)C1=O` [JATROPHONE]: the inhibition result in the data set with KOPN-8 [1], in the data set on K562, in the data set on SUM149PT [4] and in the data set with SUP-B15 was “Active” throughout. For the same compound, the Activity entry in the data set on PBMC was “Toxic”. For the same compound, the outcome in the data set with MCF7 [2] and with KOPN-8 [5] was Active. Also, the result in the data set with MCF7 [3] and in the data set on KOPN-8 [6] was inactive.

`CC(=O)O[C@H]1/C2=C/[C@@H](C)C(=O)C[C@H]3[C@@H](/C=C(\C)C(=O)[C@H]2C[C@H]1C)C3(C)C`: the inhibition entry with UoC-B1, with MDA-MB-231 and in the data set with SUM149PT [11] was “Active” in each case. Besides, the outcome with KOPN-8 [7] and in the data set with MCF7 [8] was Active. This compound gave a half-life in data set [9] of 19.5 h. The Activity entry is “Tde” with KOPN-8 [10], 10% with KOPN-8 [12], “Non-Toxic” in the data set with HMEC and “Non-Toxic” in the data set on BJ. In addition, in the data set on U2OS, the Ratio came to 5. Further, the outcome in the data set on KOPN-8 [13], in the data set on KOPN-8 [14] and with KOPN-8 [16] was inactive. For the same compound, the Stability result in [15] and in data set [17] was “Stable” throughout. Moreover, in the data set with B-ALL, the IC50 was determined as 14.4 µM.
